A selection: hits, their analogues and other compounds. The true share with any hit is near 2.9%.
Calb FLC: affects C. albicans growth with fluconazole; AID 1979; growth inhibition, % (concentration not given with the values); hit rate 0.57% among 300,000; C. albicans CaCi-2 (fluconazole-resistant clinical isolate) + fluconazole, Alamar Blue growth, 48 h;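 active = growth inhibition above about 58% in most replicates, limit read from the data, passing the limit was not always enough; inconclusive = exactly half the replicates above a set limit; inactive = most replicates below a set limit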;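 note: all wells also contain fluconazole at 8 µg/ml as a sub-toxic cotreatment; 0% = median of DMSO wells and 100% = median of geldanamycin control wells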
MC4R barr agon: activates human MC4R beta-arrestin recruitment; P32245; U2OS MC4R beta-arrestin complementation, luminescence; percent of melanotan II response, DMSO zero; activation, % at 8.9 µM; hit rate 0.98% among 360,000; AID 540308;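 active = activation above a per-plate cutoff, the mean activation of sample wells on that plate plus 3 SD, cut at about 8% in these data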
Target sequence (P32245 whole entry, looked up): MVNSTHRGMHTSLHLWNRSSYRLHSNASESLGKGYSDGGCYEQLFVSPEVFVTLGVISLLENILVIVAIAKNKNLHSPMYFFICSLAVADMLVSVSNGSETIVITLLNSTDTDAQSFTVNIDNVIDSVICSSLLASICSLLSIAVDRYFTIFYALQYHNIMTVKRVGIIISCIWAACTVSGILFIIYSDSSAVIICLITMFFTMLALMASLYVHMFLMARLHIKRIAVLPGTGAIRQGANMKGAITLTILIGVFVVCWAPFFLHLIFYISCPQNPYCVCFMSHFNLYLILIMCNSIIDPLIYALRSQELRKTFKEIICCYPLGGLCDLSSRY
Efflux pump mplx: inhibitors of Candida antifungal efflux pumps expressed in yeast. S. cerevisiae Candida pump triplex, Nile Red efflux. inhibition, % at 10 µM. hit rate 0.44% among 330,000. AID 485275;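 active = plate passing quality check with inhibition over a set limit, or well fluorescence over plate mean plus 4 SD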;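 note: Nile Red retained in pooled yeast measured as flow cytometry median fluorescence; 0% = buffer negative control and 100% = Enniatin B positive control; higher means more Nile Red kept so more efflux inhibition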
TAG inh: triacylglycerol accumulation inhibition | H9c2 cells, Nile Red lipid (TAG) fluorescence; cells loaded with 200 µM oleic acid | inhibition, % at 12.5 µM | hit rate 0.66% among 230,000;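 active = pattern-corrected inhibition of lipid staining of at least 50% with the nuclear-stain viability signal not falling by more than 50%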;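 note: 0% = DMSO wells and 100% = triacsin C control wells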
GalR3 antagonist: human GalR3 antagonism. O60755. HEK293 GalR3-CNG cAMP membrane potential fluorescence; galR3 body fused to GalR1 C-terminus. inhibition, % at 3 µM. hit rate 0.44% among 360,000. AID 651719;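 active = inhibition above the screen-wide average plus 3 SD, cut at about 13% in these data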;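 note: forskolin and galanin both at EC90 stimulate the cells; cAMP rise reported by CNG channel membrane potential dye signal; 0% = forskolin plus galanin with DMSO and 100% = forskolin alone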
Target sequence (O60755 1-299 limits assumed): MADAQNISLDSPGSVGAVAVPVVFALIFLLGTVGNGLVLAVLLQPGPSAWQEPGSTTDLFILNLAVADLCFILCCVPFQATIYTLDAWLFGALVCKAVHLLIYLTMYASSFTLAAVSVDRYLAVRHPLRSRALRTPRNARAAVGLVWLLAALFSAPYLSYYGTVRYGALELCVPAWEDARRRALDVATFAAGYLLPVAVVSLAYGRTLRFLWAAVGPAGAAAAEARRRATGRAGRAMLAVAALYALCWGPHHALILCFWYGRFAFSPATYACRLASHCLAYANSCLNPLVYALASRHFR
MC4R antagonist: blocks human MC4R cAMP signaling; P32245; MC4R-expressing cells, MTII-stimulated cAMP, LANCE TR-FRET; inhibition, % at 6.5 µM; hit rate 0.48% among 360,000; AID 540295;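 active = inhibition above its plate's cutoff, the mean of tested wells on that plate plus 3 SD, cut at about 29% in these data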;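 note: 0% = Melanotan II alone and 100% = Melanotan II plus saturating MCL0020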
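System: U2OS cells stably expressing human melanocortin 4 receptor (MC4R). Reagent: Melanotan II challenge after compound preincubation. Doses: 6.5 µM. Times: 30-min compound, 1-h challenge, 1-h detection, room temperature. Measured by: TR-FRET with Eu-cAMP and labeled anti-cAMP, 671 nm. Replicates: singlicate.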
MC4R barr conf: human MC4R beta-arrestin agonism confirmation | shares compounds with MC4R barr agon | U2OS MC4R beta-arrestin recruitment, luminescence; scaled DMSO 0%, Melanotan II 100% | activation, % at 8.9 µM | hit rate 31% among 2,400 | AID 602192;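 active = mean activation across replicates above the hit cutoff set in the earlier primary screen, cut at about 8% in these data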
MOR-DOR barr ag: activates mu-delta opioid heterodimer, MC4R agonist counter-screen; shares compounds with MC4R barr agon; U2OS PathHunter beta-arrestin, beta-gal luminescence; percent of deltorphin B response, DMSO zero; activation, % at 9.2 µM; hit rate 5.8% among 2,400;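 active = mean activation across replicates exceeds the hit threshold derived in the earlier primary screen, cut at about 18% in these data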;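 note: 100% = deltorphin B at 0.9 µM final and 0% = DMSO alone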
Active calls of the source: *; ? = inconclusive; nt = not tested or not shown.

SMILES	Calb FLC	MC4R barr agon	Efflux pump mplx	TAG inh	GalR3 antagonist	MC4R antagonist	MC4R barr conf	MOR-DOR barr ag
O=C(CSc1c(Cl)cccc1Cl)NC1CCCc2ccccc21 (stereo not given)	26	31*	0	nt	3	3	-3	4
Cc1cccc2sc(N(CCCN(C)C)C(=O)c3sc4ccccc4c3Cl)nc12	nt	3	0	nt	-10	-4	nt	nt
CCCCOCC1CN(CCCC)S(=O)(=O)c2c(Oc3ccc(C(C)C)cc3)cccc2O1 (stereo not given)	nt	nt	nt	nt	-1	nt	nt	nt
O=C(CCCC(=O)N(c1ccc2c(c1)OCCO2)C(C(=O)NC1CCCCC1)c1ccc(Cl)cc1)Nc1ccccn1 (stereo not given)	14	0	0	nt	-1	6	nt	nt
Clc1ccc(-n2ncc3c(NCc4ccc5c(c4)OCO5)ncnc32)cc1	-5	10*	0	-36	-2	6	3	7
N#Cc1c(N)[nH]c(C(=O)c2ccccc2)c1-c1ccccc1Br	nt	nt	nt	nt	-7	nt	nt	nt
COc1ccc(CNC(=O)COC(=O)c2cc3ccccc3cc2O)cc1OC	nt	14*	1	-5	-9	9	3	4
COc1ccc(C2=Nc3ccccc3NC(=O)C2N(Cc2ccccc2)C(=O)C2=NNC(=O)CC2)cc1 (stereo not given)	nt	nt	nt	nt	-6	nt	nt	nt
O=C1CC(SC(=Nc2ccccc2)Nc2ccccc2)C(=O)N1c1ccc(Cl)cc1 (stereo not given)	1	12*	0	nt	0	11	-1	9
CC1CCN(C(=O)c2[nH]cnc2C(=O)NCc2ccc(CNC(=O)OC(C)(C)C)cc2)CC1	nt	-2	0	6	-6	-4	nt	nt
COCCC(=O)Nc1ccc2c(c1)CN(C(=O)c1ccc(CSC)o1)CC2	1	-1	0	nt	-7	6	nt	nt
N#Cc1ccccc1OCC(=O)Nc1c(C(=O)C2CC2)oc2ccccc12	1	22*	0	0	-10	0	8.9*	7
CC1(C(=O)NS(=O)(=O)C2CC2)CCN(C(=O)c2ccccc2F)C1 (stereo not given)	nt	2	nt	6	-7	0	nt	nt
CCCCS(=O)(=O)N1CCCc2nc(-c3ccc(Br)cc3)ccc21	nt	nt	nt	nt	-1	nt	nt	nt
CCN(c1ccc(OC)cc1)S(=O)(=O)c1nnc(NC(=O)C2CCCCC2)s1	-4	12*	0	nt	-2	4	1	7
CN(C)CCN(C)C1CN(C2CCCC2)S(=O)(=O)C1 (stereo not given)	nt	nt	nt	nt	-5	nt	nt	nt
Cc1ccc(-c2csc(NC(=O)CSc3ncn(-c4ccccc4)n3)n2)cc1	3	11*	0	47	-7	-3	5	5
O=C(O)COc1cccc(NC(=O)c2ccccc2)c1	4	-1	0	nt	-2	10	nt	nt
CSc1nnc(N2C(=O)C(O)=C(C(=O)c3ccco3)C2c2cccc(Cl)c2)s1 (stereo not given)	-3	-1	0	nt	-1	1	nt	nt
Cc1ccc(OCC(=O)NC(=S)Nc2cccc(NC(=O)c3ccc(Cl)cc3Cl)c2)cc1	3	22*	0	nt	-10	-4	7	3
COC(=O)Nc1nc(C)c(C(=O)c2ccccc2)s1	21	-2	0	nt	0	-2	nt	nt
Cc1ccc(CCc2nnc(SCC(=O)Nc3cccc(Cl)c3)n2-c2ccccc2)o1	-21	27*	0	nt	1	-1	3	8
COc1ccc(-c2noc(-c3ccc4c(c3)OCO4)n2)cc1	20	-1	0	8	-4	1	nt	nt
CCNC(=O)C1(C)CCN(C(=O)c2ccccc2F)C1 (stereo not given)	nt	0	nt	-17	-7	6	nt	nt
Cc1ccc(NC(=O)c2ccccc2OCC(=O)c2ccc(F)cc2)cc1	-6	51*	0	nt	-6	2	18*	8
SMILES	Calb FLC	MC4R barr agon	Efflux pump mplx	TAG inh	GalR3 antagonist	MC4R antagonist	MC4R barr conf	MOR-DOR barr ag
CCc1nc2c(OCc3ccc(F)cc3)cccn2c1N(C)C(=O)COc1ccccc1	nt	-1	nt	56	-7	1	nt	nt
O=C(CCl)Nc1ccc(S(=O)(=O)NC2=NCCCCC2)cc1	nt	2	0	43	-3	9	nt	nt
CC(C)Oc1ccc(S(=O)(=O)N2CCOCC2)cc1NC(=O)CSc1nnc(C2CC2)n1C	nt	-1	nt	3	-5	9	nt	nt
COc1ccccc1-c1cc(NC=O)c2ncc(-c3cccc(C(F)(F)F)c3)n2c1	nt	25*	nt	9	-8	-1	23*	2
C[C@@H]1CN([C@H](C)CO)C(=O)c2cc(NC(=O)Nc3ccc(F)cc3)ccc2O[C@@H](C)CCCCO[C@H]1CN(C)Cc1ccc(C(=O)O)cc1	nt	-1	nt	-4	-6	1	nt	nt
NC1=NC(=O)/C(=C/c2c(OS(=O)(=O)c3ccc(Cl)cc3)ccc3ccccc23)S1	4	9.6*	0	nt	-1	7	2	5
CN(C(=O)CSc1ncnc2c(-c3cccs3)nsc12)C1CCCCC1	nt	nt	nt	nt	1	nt	nt	nt
COc1ccc(C(=O)Nc2nnc(Cc3ccccc3)s2)c(OC)c1	3	15*	0	nt	-4	-10	-1	7
COC(=O)C1=C(C)N(Cc2ccccc2C(F)(F)F)C(=NCc2cccc(C(F)(F)F)c2)NC1CCc1ccccc1 (stereo not given)	nt	nt	nt	nt	-7	nt	nt	nt
CC(=O)Nc1cc(-c2cccnc2)cn2c(-c3ccc(F)cc3)cnc12	nt	42*	nt	31	-4	12	44*	0
COc1ccc(/C=N/NC(=O)Nc2cccc3nsnc23)cc1OC	18	11*	0	nt	2	1	1	12
COc1ccccc1-c1cc(NC(C)=O)c2ncc(-c3cccc(C(C)=O)c3)n2c1	nt	11*	nt	-4	-4	-17	18*	4
Cc1cccc(NC(=O)C2(c3ccccc3)CCOCC2)c1	3	-1	0	nt	0	-1	nt	nt
CCCCCCOc1ccc(N2C(=O)CC(S/C(N)=N/N=C(\C)c3cccs3)C2=O)cc1 (stereo not given)	13	21*	0	nt	-7	12	15*	2
CCOC(=O)c1ccc(NC(=S)Nc2cccc(C)n2)cc1	-17	22*	0	nt	-12	1	7	7
O=C(NCc1cccc(OC(F)(F)F)c1)c1ccc2c(c1)S(=O)(=O)c1cc(Cl)ccc1C2=O	nt	2	0	-28	-2	5	nt	nt
Cc1c(C(=O)Nc2ccc(C(F)(F)F)cc2)sc2ncn(CC(=O)N3CCN(c4ccccn4)CC3)c(=O)c12	1	14*	0	nt	-11	-5	5	9
CCOc1ccc(OCCSc2nc3ccccc3c(=O)[nH]2)cc1	40	9.6*	0	nt	-6	1	0	7
